Reference: ChEMBL document CHEMBL3526045, “Conclusive identification of the oxybutynin-hydrolyzing enzyme in human liver” (Drug Metab Dispos, 2012)

Tests used:
Cocaine esterase [1] = target: T1, Cocaine esterase (Homo sapiens, UniProt O00748); assay: Activity of human recombinant CES2 expressed in baculovirus-infected High Five insect cells assessed as enzyme-mediated compound formation formation treated with oxybutynin at 10 uM for 30 mins by HPLC analysis in presence of 10 uM CES1 inhibitor NDGA; assay type: ADME; details: 0.5 h
T1 sequence (O00748 whole entry): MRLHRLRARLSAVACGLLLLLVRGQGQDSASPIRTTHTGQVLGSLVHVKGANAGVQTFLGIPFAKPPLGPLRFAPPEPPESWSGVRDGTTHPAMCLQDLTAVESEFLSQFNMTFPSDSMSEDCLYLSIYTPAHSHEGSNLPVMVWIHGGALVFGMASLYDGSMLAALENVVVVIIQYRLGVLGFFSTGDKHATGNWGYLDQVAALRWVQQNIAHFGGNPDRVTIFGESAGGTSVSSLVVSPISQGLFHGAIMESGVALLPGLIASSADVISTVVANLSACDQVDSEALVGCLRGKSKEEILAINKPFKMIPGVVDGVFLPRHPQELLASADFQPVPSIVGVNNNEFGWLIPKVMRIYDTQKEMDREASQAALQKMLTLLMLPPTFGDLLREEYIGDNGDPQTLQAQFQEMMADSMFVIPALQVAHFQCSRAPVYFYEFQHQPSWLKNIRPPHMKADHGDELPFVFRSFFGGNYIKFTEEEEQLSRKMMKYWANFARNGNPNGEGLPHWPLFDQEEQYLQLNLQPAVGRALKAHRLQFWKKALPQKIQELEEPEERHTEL
Procedure, shortened: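 Oxybutynin (10 μM) hydrolysis to CPGA by recombinant CES2-expressing microsomes at 0.1 mg/mL final protein, in 0.05 mol/L Tris-HCl pH 7.6 at 37 °C. Inhibitor was added before a 5 min preincubation, with at most 0.2% final DMSO. Substrate addition started the reaction, which ran 30 min. It was stopped with ACN/1% formic acid plus internal standard. CPGA was quantified by LC-MS/MS in negative MRM mode, as relative activity versus control, in duplicate.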

Cocaine esterase [2] = target: T1, Cocaine esterase; assay: Activity of human recombinant CES2 expressed in baculovirus-infected High Five insect cells assessed as 30 to 300 uM CES1 inhibitor procainamide-mediated inhibition of enzyme-mediated 2-cyclohexyl-2-phenylglycolic acid formation at 10 uM for 30 mins by HPLC analysis; details: 0.5 h
Cocaine esterase [3] = target: T1, Cocaine esterase; assay: Activity of human recombinant CES2 expressed in baculovirus-infected High Five insect cells assessed as 5 uM CES2 inhibitor loperamide-mediated inhibition of enzyme-mediated 2-cyclohexyl-2-phenylglycolic acid formation at 10 uM for 30 mins by HPLC analysis; details: 0.5 h
[4] = Drug metabolism in human liver microsomes; assay type: ADME
[5] = Drug metabolism in human liver cytosol; assay type: ADME, tissue-based
Liver microsome [6] = assay: Drug metabolism in human liver microsomes assessed as 2-cyclohexyl-2-phenylglycolic acid formation by Michaelis-Menten equation; assay type: ADME
Procedure, shortened: (§1)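 Oxybutynin (2.5–250 μM) incubated 15 min at 37 °C in 0.05 mol/L Tris-HCl pH 7.6 after 5 min pre-incubation. Final protein: liver microsomes 0.05, liver cytosol 0.1, recombinant CES1 microsomes 0.05 mg/mL. Stopped with acetonitrile/1% formic acid plus internal standard; CPGA quantified by LC-MS/MS in negative MRM mode; duplicates. Km, Vmax from Michaelis-Menten fit; CLint = Vmax/Km.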

Liver cytosol [7] = assay: Drug metabolism in human liver cytosol assessed as 2-cyclohexyl-2-phenylglycolic acid formation by Michaelis-Menten equation; assay type: ADME, tissue-based; procedure, shortened: as §1
[8] = Activity of human recombinant CES1b/CES1A1 expressed in baculovirus-infected High Five insect cells assessed as enzyme-mediated 2-cyclohexyl-2-phenylglycolic acid formation by Michaelis-Menten equation; assay type: ADME; procedure, shortened: as §1
Liver microsome [9] = assay: Drug metabolism in human liver microsomes assessed as 2-cyclohexyl-2-phenylglycolic acid formation per mg of protein by Michaelis-Menten equation; assay type: ADME; procedure, shortened: as §1
Liver cytosol [10] = assay: Drug metabolism in human liver cytosol assessed as 2-cyclohexyl-2-phenylglycolic acid formation per mg of protein by Michaelis-Menten equation; assay type: ADME, tissue-based; procedure, shortened: as §1
[11] = Activity of human recombinant CES1b/CES1A1 expressed in baculovirus-infected High Five insect cells assessed as enzyme-mediated 2-cyclohexyl-2-phenylglycolic acid formation per mg of protein by Michaelis-Menten equation; assay type: ADME; procedure, shortened: as §1
Cocaine esterase [12] = target: T1, Cocaine esterase; assay: Activity of human recombinant CES2 expressed in baculovirus-infected High Five insect cells assessed as enzyme-mediated 2-cyclohexyl-2-phenylglycolic acid formation per mg of protein by Michaelis-Menten equation; assay type: ADME
Liver microsome [13] = assay: Intrinsic clearance in human liver microsomes assessed as 2-cyclohexyl-2-phenylglycolic acid formation per mg of protein by Michaelis-Menten equation; assay type: ADME; procedure, shortened: as §1
Liver cytosol [14] = assay: Intrinsic clearance in human liver cytosol assessed as 2-cyclohexyl-2-phenylglycolic acid formation per mg of protein by Michaelis-Menten equation; assay type: ADME, tissue-based; procedure, shortened: as §1
[15] = Activity of human recombinant CES1b/CES1A1 expressed in baculovirus-infected High Five insect cells assessed as intrinsic clearance for enzyme-mediated 2-cyclohexyl-2-phenylglycolic acid formation per mg of protein by Michaelis-Menten equation; assay type: ADME; procedure, shortened: as §1
Cocaine esterase [16] = target: T1, Cocaine esterase; assay: Activity of human recombinant CES2 expressed in baculovirus-infected High Five insect cells assessed as intrinsic clearance for enzyme-mediated 2-cyclohexyl-2-phenylglycolic acid formation per mg of protein by Michaelis-Menten equation; assay type: ADME
Cocaine esterase [17] = target: T1, Cocaine esterase; assay: Activity of human recombinant CES2 expressed in baculovirus-infected High Five insect cells assessed as 5 uM CES1 inhibitor clopidogrel-mediated inhibition of enzyme-mediated 2-cyclohexyl-2-phenylglycolic acid formation at 10 uM for 30 mins by HPLC analysis; details: 0.5 h
Cocaine esterase [18] = target: T1, Cocaine esterase; assay: Activity of human recombinant CES2 expressed in baculovirus-infected High Five insect cells assessed as 50 uM CES1 inhibitor clopidogrel-mediated inhibition of enzyme-mediated 2-cyclohexyl-2-phenylglycolic acid formation at 10 uM for 30 mins by HPLC analysis; details: 0.5 h
[19] = substrate: CCN(CC)CC#CCOC(=O)C(O)(c1ccccc1)C1CCCCC1; assay: Activity of human CES2; assay type: ADME
[20] = substrate: CCN(CC)CC#CCOC(=O)C(O)(c1ccccc1)C1CCCCC1; assay: Activity of human recombinant CES2 expressed in baculovirus-infected High Five insect cells assessed as enzyme-mediated 2-cyclohexyl-2-phenylglycolic acid formation by Michaelis-Menten equation; assay type: ADME

O=C(O)C(O)(c1ccccc1)C1CCCCC1 (stereo unspecified)
Drug metabolism (Cocaine esterase [1]): metabolite_detected

CCN(CC)CC#CCOC(=O)C(O)(c1ccccc1)C1CCCCC1.Cl (stereo unspecified) [OXYBUTYNIN CHLORIDE]
inhibition (INH) (Cocaine esterase [2]): < 14% | inhibition (INH) (Cocaine esterase [3]): 58% | Km [4]: 22 µM | Km [5]: 13 µM | Km (Liver microsome [6]): 22 µM | Km (Liver cytosol [7]): 13 µM | Km [8]: 17 µM | Vmax (Liver microsome [9]): 130 pmol/min | Vmax (Liver cytosol [10]): 110 pmol/min | Vmax [11]: 310 pmol/min | Vmax (Cocaine esterase [12]): 32 pmol/min | CLint (Liver microsome [13]): 5.9 µL/min/mg | CLint (Liver cytosol [14]): 8.2 µL/min/mg | clearance [15]: 18 µL/min/mg | clearance (Cocaine esterase [16]): 0.51 µL/min/mg | inhibition (INH) (Cocaine esterase [17]): < 11% | inhibition (INH) (Cocaine esterase [18]): 53%

B1: Cocaine esterase (Homo sapiens) (protein)
chain: T1 sequence (O00748 whole entry)
Km [19]: 1100 µM | Vmax [19]: 0.36 µmol/min/mg | Km [20]: 62 µM
